In paper PMC5388420 (Nucleic Acids Research, 2016):
Like-named read-outs stand apart in the source and are kept apart here.

Key:
[1] = system: IFN-β/FireflyLuc reporter in HEK 293T cells; assay: IFN-β induction dual luciferase assay; format: cell-based; settings: for Maximum IFN-β Production, 5΄OH10L: HEK 293T cells challenged with 5΄OH10L; for Maximum IFN-β Production, 5΄ppp10L: HEK 293T cells challenged with 5΄ppp10L; for Maximum IFN-β Production, PIC: HEK 293T cells challenged with poly(I:C); for Maximum IFN-β Production, Mock: HEK 293T cells, mock challenge (no exogenous RNA)
[2] = system: 5΄ppp10L hairpin RNA; settings: presence of either ATPγS or ADP; ref [22]; cited from earlier work
[3] = MANT-ATP binding by stopped flow fluorescence spectroscopy; settings: for Kd: read-out: MANT-ATP binding Kd (calc., koff/kon)
[4] = target: FAM-labeled 10 base pair RNA hairpin (OH10L); assay: Equilibrium fluorescent RNA binding assay; settings: read-out: Equilibrium RNA binding Kd, OH10L
How it was run: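 Recombinant hRIG-I was expressed from pET-SUMO in E. coli Rosetta II (DE3) and purified by nickel, heparin and Superdex 200 chromatography. 6-FAM was attached via the amino-modified UUCG tetraloop, with 2 nM hairpin final. Buffer: 25 mM MOPS pH 7.4, 150 mM NaCl, 5 mM DTT, 0.01% Triton X-100. Protein was titrated over 12 points (1.5–1500 nM) and equilibrated 2 h at RT. Polarization was read at ex 485/em 528 (G = 0.87), 2 wells × 3 reads, and fit one-site total binding. Three experiments gave mean and SD.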

[5] = system: 5΄ppp10L RNA hairpin; assay: NADH coupled ATPase activity assay; format: biochemical; settings: for K M,RNA / k cat: steady state ATPase activity; for K M,RNA: 5΄ppp10L
How it was run: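 Coupled NADH assay: 10 nM RIG-I in 25 mM MOPS pH 7.4, 150 mM NaCl, 5 mM DTT with 1 mM NADH, 100 U/ml lactate dehydrogenase, 500 U/ml pyruvate kinase and 2.5 mM PEP. The hairpin was added as a 12-point series (~0.5–500 nM, diluted in MES pH 6.0/EDTA) and incubated ≥2 h at RT. Reactions were started with 5 mM ATP/5 mM MgCl2, and NADH absorbance loss was followed for 10 min. Mean velocities were plotted against RNA concentration.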

[6] = system: 5΄ppp10L hairpin RNA; assay: RNA dissociation rate constant measurements; format: binding
How it was run: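 RIG-I was pre-incubated equimolar with Cy3-labeled hairpin for 2–6 h at RT, then rapidly mixed with 100-fold excess unlabeled hairpin trap (2000 points). Nucleotide (3 mM ATPγS or ADP) plus MgCl2 was included with the trap. Excitation was 515 nm with emission ≥570 nm. 4–6 averaged traces were fit double-exponential for amplitudes and k1/k2.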

[7] = from 5΄ppp10L, nucleotide: ADP (3 mM)
[8] = from 5΄ppp10L, nucleotide: ATPγS (3 mM)
[9] = from 5΄ppp10L, nucleotide: None

B1: WT RIG-I: Wild-type human RIG-I (hRIG-I), innate immune receptor and RNA-stimulated ATPase, recombinant or expressed from pUNO-hRIG-I (protein, UniProt O95786 1-925, looked up)
Antiviral innate immune …: MTTEQRRSLQAFQDYIRKTLDPTYILSYMAPWFREEEVQYIQAEKNNKGPMEAATLFLKFLLELQEEGWFRGFLDALDHAGYSGLYEAIESWDFKKIEKLEEYRLLLKRLQPEFKTRIIPTDIISDLSECLINQECEEILQICSTKGMMAGAEKLVECLLRSDKENWPKTLKLALEKERNKFSELWIVEKGIKDVETEDLEDKMETSDIQIFYQEDPECQNLSENSCPPSEVSDTNLYSPFKPRNYQLELALPAMKGKNTIICAPTGCGKTFVSLLICEHHLKKFPQGQKGKVVFFANQIPVYEQQKSVFSKYFERHGYRVTGISGATAENVPVEQIVENNDIIILTPQILVNNLKKGTIPSLSIFTLMIFDECHNTSKQHPYNMIMFNYLDQKLGGSSGPLPQVIGLTASVGVGDAKNTDEALDYICKLCASLDASVIATVKHNLEELEQVVYKPQKFFRKVESRISDKFKYIIAQLMRDTESLAKRICKDLENLSQIQNREFGTQKYEQWIVTVQKACMVFQMPDKDEESRICKALFLYTSHLRKYNDALIISEHARMKDALDYLKDFFSNVRAAGFDEIEQDLTQRFEEKLQELESVSRDPSNENPKLEDLCFILQEEYHLNPETITILFVKTRALVDALKNWIEGNPKLSFLKPGILTGRGKTNQNTGMTLPAQKCILDAFKASGDHNILIATSVADEGIDIAQCNLVILYEYVGNVIKMIQTRGRGRARGSKCFLLTSNAGVIEKEQINMYKEKMMNDSILRLQTWDEAVFREKILHIQTHEKFIRDSQEKPKPVPDKENKKLLCRKCKALACYTADVRVIEECHYTVLGDAFKECFVSRPHPKPKQFSSFEKRAKIFCARQNCSHDWGIHVKYKTFEIPVIKIESFVVEDIATGVQTLYSKWKDFHFEKIPFDPAEMSK
Maximum IFN-β Production, 5΄OH10L [1]: 3.8 ± 0.3 Firefly Luc/Renilla Luc
Maximum IFN-β Production, 5΄ppp10L [1]: 20.1 ± 1.7 Firefly Luc/Renilla Luc
Maximum IFN-β Production, PIC [1]: 59.2 ± 15 Firefly Luc/Renilla Luc
Maximum IFN-β Production, Mock [1]: 0.99 ± 0.4 Firefly Luc/Renilla Luc
increase in the rate of dissociation from 5΄ppp10L [2]: 5 fold
Kd ([3]; protein bound to OH10L): 136 ± 6 µM
Kd [4]: 0.017 ± 0.001 µM
K M,RNA [5]: 10.0 ± 1.0 nM
k cat ([5]; stimulated by 5΄ppp10L): 18.2 ± 0.3 ATP/RIG-I•s
kcat (RNA-stimulated ATPase activity) ([5]; stimulated by 5΄ppp10L): 18.2 s⁻¹

B2: S411A: RIG-I variant with mutation S411A within conserved helicase Motif III; constitutively signaling (protein, UniProt O95786 1-925, looked up, variant S411A)
Antiviral innate immune …: MTTEQRRSLQAFQDYIRKTLDPTYILSYMAPWFREEEVQYIQAEKNNKGPMEAATLFLKFLLELQEEGWFRGFLDALDHAGYSGLYEAIESWDFKKIEKLEEYRLLLKRLQPEFKTRIIPTDIISDLSECLINQECEEILQICSTKGMMAGAEKLVECLLRSDKENWPKTLKLALEKERNKFSELWIVEKGIKDVETEDLEDKMETSDIQIFYQEDPECQNLSENSCPPSEVSDTNLYSPFKPRNYQLELALPAMKGKNTIICAPTGCGKTFVSLLICEHHLKKFPQGQKGKVVFFANQIPVYEQQKSVFSKYFERHGYRVTGISGATAENVPVEQIVENNDIIILTPQILVNNLKKGTIPSLSIFTLMIFDECHNTSKQHPYNMIMFNYLDQKLGGSSGPLPQVIGLTAAVGVGDAKNTDEALDYICKLCASLDASVIATVKHNLEELEQVVYKPQKFFRKVESRISDKFKYIIAQLMRDTESLAKRICKDLENLSQIQNREFGTQKYEQWIVTVQKACMVFQMPDKDEESRICKALFLYTSHLRKYNDALIISEHARMKDALDYLKDFFSNVRAAGFDEIEQDLTQRFEEKLQELESVSRDPSNENPKLEDLCFILQEEYHLNPETITILFVKTRALVDALKNWIEGNPKLSFLKPGILTGRGKTNQNTGMTLPAQKCILDAFKASGDHNILIATSVADEGIDIAQCNLVILYEYVGNVIKMIQTRGRGRARGSKCFLLTSNAGVIEKEQINMYKEKMMNDSILRLQTWDEAVFREKILHIQTHEKFIRDSQEKPKPVPDKENKKLLCRKCKALACYTADVRVIEECHYTVLGDAFKECFVSRPHPKPKQFSSFEKRAKIFCARQNCSHDWGIHVKYKTFEIPVIKIESFVVEDIATGVQTLYSKWKDFHFEKIPFDPAEMSK
Amplitude of k 1 [6, 7]: 62%
Amplitude of k 2 [6, 7]: 38%
k 1 (RNA dissociation rate constant) [6, 7]: 70 ± 0.9 × 10^−3 s^−1
k 2 (RNA dissociation rate constant) [6, 7]: 6 ± 0.1 × 10^−3 s^−1
Amplitude of k 1 [6, 8]: 42%
Amplitude of k 2 [6, 8]: 58%
k 1 (RNA dissociation rate constant) [6, 8]: 68 ± 0.9 × 10^−3 s^−1
k 2 (RNA dissociation rate constant) [6, 8]: 2 ± 0.04 × 10^−3 s^−1
Amplitude of k 1 [6, 9]: 52%
Amplitude of k 2 [6, 9]: 48%
k 1 (RNA dissociation rate constant) [6, 9]: 45 ± 0.2 × 10^−3 s^−1
k 2 (RNA dissociation rate constant) [6, 9]: 4 ± 0.1 × 10^−3 s^−1
effect of nucleotide on the rate of dissociation from 5΄ppp10L ([6]; saturating nucleotide (ATPγS, ADP)): did not significantly change
Maximum IFN-β Production, 5΄OH10L [1]: 19.5 ± 3.8 Firefly Luc/Renilla Luc
Maximum IFN-β Production, 5΄ppp10L [1]: 56.6 ± 10.8 Firefly Luc/Renilla Luc
Maximum IFN-β Production, PIC [1]: 209.8 ± 17 Firefly Luc/Renilla Luc
Maximum IFN-β Production, Mock [1]: 3.5 ± 0.5 Firefly Luc/Renilla Luc
greater affinity for MANT-ATP relative to WT ([3]; protein bound to OH10L): 2 fold
Kd ([3]; protein bound to 5΄ppp10L): 82 ± 6 µM
Kd ([3]; protein bound to OH10L): 75 ± 5 µM
Kd [4]: 0.023 ± 0.0018 µM
K M,RNA [5]: 5.0 ± 1 nM
k cat ([5]; stimulated by 5΄ppp10L): 5.1 ± 0.4 ATP/RIG-I•s

B3: S411L: RIG-I Motif III variant, serine 411 mutated to leucine, annotated in tumor samples (protein, UniProt O95786 1-925, looked up, variant S411L)
Antiviral innate immune …: MTTEQRRSLQAFQDYIRKTLDPTYILSYMAPWFREEEVQYIQAEKNNKGPMEAATLFLKFLLELQEEGWFRGFLDALDHAGYSGLYEAIESWDFKKIEKLEEYRLLLKRLQPEFKTRIIPTDIISDLSECLINQECEEILQICSTKGMMAGAEKLVECLLRSDKENWPKTLKLALEKERNKFSELWIVEKGIKDVETEDLEDKMETSDIQIFYQEDPECQNLSENSCPPSEVSDTNLYSPFKPRNYQLELALPAMKGKNTIICAPTGCGKTFVSLLICEHHLKKFPQGQKGKVVFFANQIPVYEQQKSVFSKYFERHGYRVTGISGATAENVPVEQIVENNDIIILTPQILVNNLKKGTIPSLSIFTLMIFDECHNTSKQHPYNMIMFNYLDQKLGGSSGPLPQVIGLTALVGVGDAKNTDEALDYICKLCASLDASVIATVKHNLEELEQVVYKPQKFFRKVESRISDKFKYIIAQLMRDTESLAKRICKDLENLSQIQNREFGTQKYEQWIVTVQKACMVFQMPDKDEESRICKALFLYTSHLRKYNDALIISEHARMKDALDYLKDFFSNVRAAGFDEIEQDLTQRFEEKLQELESVSRDPSNENPKLEDLCFILQEEYHLNPETITILFVKTRALVDALKNWIEGNPKLSFLKPGILTGRGKTNQNTGMTLPAQKCILDAFKASGDHNILIATSVADEGIDIAQCNLVILYEYVGNVIKMIQTRGRGRARGSKCFLLTSNAGVIEKEQINMYKEKMMNDSILRLQTWDEAVFREKILHIQTHEKFIRDSQEKPKPVPDKENKKLLCRKCKALACYTADVRVIEECHYTVLGDAFKECFVSRPHPKPKQFSSFEKRAKIFCARQNCSHDWGIHVKYKTFEIPVIKIESFVVEDIATGVQTLYSKWKDFHFEKIPFDPAEMSK
stimulation of koff^RNA by ATPγS ([6]; from 5΄ppp10L): 7.8 fold
Amplitude of k 1 [6, 8]: 81%
Amplitude of k 2 [6, 8]: 19%
k 1 (RNA dissociation rate constant) [6, 8]: 210 ± 1 × 10^−3 s^−1
k 2 (RNA dissociation rate constant) [6, 8]: 10 ± 0.1 × 10^−3 s^−1
Amplitude of k 1 [6, 9]: 52%
Amplitude of k 2 [6, 9]: 48%
k 1 (RNA dissociation rate constant) [6, 9]: 27 ± 0.2 × 10^−3 s^−1
k 2 (RNA dissociation rate constant) [6, 9]: 2 ± 0.04 × 10^−3 s^−1
loss in IFN-β activation relative to WT ([1]; HEK 293T cells challenged by 5΄ppp10L): 3 fold
loss in IFN-β activation relative to WT ([1]; HEK 293T cells challenged by poly I:C): 31 fold
Maximum IFN-β Production, 5΄ppp10L [1]: 7.8 ± 1.5 Firefly Luc/Renilla Luc
Maximum IFN-β Production, PIC [1]: 1.8 ± 0.4 Firefly Luc/Renilla Luc
Maximum IFN-β Production, Mock [1]: 0.2 ± 0.01 Firefly Luc/Renilla Luc
Kd ([3]; protein bound to 5΄ppp10L): 110 ± 8 µM
Kd [4]: 0.041 ± 0.0018 µM
K M,RNA [5]: Inactive
k cat ([5]; stimulated by 5΄ppp10L): Inactive
